From ChEMBL document CHEMBL5113397, “Identification, optimization, and biological evaluation of 3-O-β-chacotriosyl ursolic acid derivatives as novel SARS-CoV-2 entry inhibitors by targeting the prefusion state of spike protein” (Eur J Med Chem, 2022)
Calls of active or inactive are those of the source. The rule behind the calls is not given here.

What was measured:
[1] = Selectivity index, ratio of CC50 for cytotoxicity against human HEK293T cells overexpressing human ACE2 to EC50 for antiviral activity against SARS-CoV-2 VSV-G pseudotyped virus infected human HEK293T cells overexpressing ACE2; format: toxicity, cell-based; details: read-out: Ratio CC50/EC50
SARS-CoV-2 [2] = experiment: Antiviral activity against pseudovirus SARS-CoV-2 spike protein infected human HEK293T cells overexpressing ACE2 assessed as inhibition on pseudovirus infection incubated for 48 hrs by luciferase assay; format: functional, organism-based; details: Severe acute respiratory syndrome coronavirus 2, HEK-293T
How it was run: (§1)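 S plasmid (wild type, or E484K, D614G or N501Y mutant) transfected into 293T cells; PsV-containing supernatant harvested at 48 h. 293T-ACE2 cells seeded 24 h ahead, then given an equal-volume mix of compound dilutions and PsV supernatant for 48 h. Cells lysed and luciferase activity quantified. Mean ± SD of three experiments.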

SARS-CoV-2 [3] = experiment: Antiviral activity against pseudovirus SARS-CoV-2 spike protein infected human HEK293T cells overexpressing ACE2 assessed as inhibition on pseudovirus infection at 10 uM incubated for 48 hrs by luciferase assay; format: functional; details: Severe acute respiratory syndrome coronavirus 2, HEK-293T; how it was run: as §1
SARS-CoV-2 [4] = experiment: Antiviral activity against pseudovirus SARS-CoV-2 spike protein infected human HEK293T cells overexpressing ACE2 assessed as inhibition on pseudovirus infection at 40 uM incubated for 48 hrs by luciferase assay; format: functional; details: Severe acute respiratory syndrome coronavirus 2, HEK-293T; how it was run: as §1
SARS-CoV-2 [5] = experiment: Antiviral activity against pseudovirus SARS-CoV-2 spike protein mutant Omicron variant infected human HEK293T cells overexpressing ACE2 assessed as inhibition on viral entry incubated for 48 hrs by luciferase assay; format: functional, organism-based, Severe acute respiratory syndrome coronavirus 2
SARS-CoV-2 [6] = experiment: Antiviral activity against pseudovirus SARS-CoV-2 spike protein with D614G mutant infected human HEK293T cells overexpressing ACE2 assessed as inhibition on pseudovirus infection at 5 to 40 uM incubated for 48 hrs by luciferase assay; format: functional, organism-based; details: Severe acute respiratory syndrome coronavirus 2, dose 5-40 µM; how it was run: as §1
SARS-CoV-2 [7] = experiment: Antiviral activity against SARS-CoV-2 VSV-G pseudotyped virus infected human HEK293T cells overexpressing ACE2 incubated for 48 hrs by luciferase assay; format: functional, organism-based; details: Severe acute respiratory syndrome coronavirus 2, HEK-293T
SARS-CoV-2 [8] = experiment: Antiviral activity against pseudovirus SARS-CoV-2 spike protein with E484K mutant infected human HEK293T cells overexpressing ACE2 assessed as inhibition on pseudovirus infection at 5 to 40 uM incubated for 48 hrs by luciferase assay; format: functional, organism-based; details: Severe acute respiratory syndrome coronavirus 2, dose 5-40 µM; how it was run: as §1
SARS-CoV-2 [9] = experiment: Antiviral activity against pseudotyped spike protein mutant P.10 SARS-CoV-2 Gamma variant infected human HEK293T cells overexpressing ACE2 assessed as inhibition on viral entry incubated for 48 hrs by luciferase assay; format: functional, organism-based, Severe acute respiratory syndrome coronavirus 2
SARS-CoV-2 [10] = experiment: Antiviral activity against pseudovirus spike protein mutant B.1.617.2 SARS-CoV-2 Delta variant infected human HEK293T cells overexpressing ACE2 assessed as inhibition on viral entry incubated for 48 hrs by luciferase assay; format: functional, organism-based, Severe acute respiratory syndrome coronavirus 2
SARS-CoV-2 [11] = experiment: Antiviral activity against pseudovirus SARS-CoV-2 spike protein with N501Y mutant infected human HEK293T cells overexpressing ACE2 assessed as inhibition on pseudovirus infection at 5 to 40 uM incubated for 48 hrs by luciferase assay; format: functional, organism-based; details: Severe acute respiratory syndrome coronavirus 2, dose 5-40 µM; how it was run: as §1
SARS-CoV-2 [12] = experiment: Antiviral activity against pseudotyped spike protein mutant B.1.351 SARS-CoV-2 Beta variant infected human HEK293T cells overexpressing ACE2 assessed as inhibition on viral entry incubated for 48 hrs by luciferase assay; format: functional, organism-based, Severe acute respiratory syndrome coronavirus 2
SARS-CoV-2 [13] = experiment: Antiviral activity against pseudotyped spike protein mutant B.1.1.7 SARS-CoV-2 Alpha variant infected human HEK293T cells overexpressing ACE2 assessed as inhibition on viral entry incubated for 48 hrs by luciferase assay; format: functional, organism-based, Severe acute respiratory syndrome coronavirus 2

Compound | EC50 (SARS-CoV-2 [2]) | inhibition at 10 µM (SARS-CoV-2 [3]) | inhibition at 40 µM (SARS-CoV-2 [4]) | other results
COc1ccccc1NC(=O)[C@]12CC[C@@H](C)[C@H](C)[C@H]1C1=CC[C@@H]3[C@@]4(C)CC[C@H](O[C@@H]5O[C@H](CO)[C@@H](O[C@@H]6O[C@@H](C)[C@H](O)[C@@H](O)[C@H]6O)[C@H](O)[C@H]5O[C@@H]5O[C@@H](C)[C@H](O)[C@@H](O)[C@H]5O)C(C)(C)[C@@H]4CC[C@@]3(C)[C@]1(C)CC2 | 10.7 µM |  |  | selectivity ratio [1]: 4.05
C[C@H]1[C@H](C)CC[C@]2(C(=O)Nc3ccc(Cc4ccccc4)cc3)CC[C@]3(C)C(=CC[C@@H]4[C@@]5(C)CC[C@H](O[C@@H]6O[C@H](CO)[C@@H](O[C@@H]7O[C@@H](C)[C@H](O)[C@@H](O)[C@H]7O)[C@H](O)[C@H]6O[C@@H]6O[C@@H](C)[C@H](O)[C@@H](O)[C@H]6O)C(C)(C)[C@@H]5CC[C@]43C)[C@H]12 |  | 19.2% | 10.3% | 
C[C@H]1[C@H](C)CC[C@]2(C(=O)Nc3ccc4ccccc4c3)CC[C@]3(C)C(=CC[C@@H]4[C@@]5(C)CC[C@H](O[C@@H]6O[C@H](CO)[C@@H](O[C@@H]7O[C@@H](C)[C@H](O)[C@@H](O)[C@H]7O)[C@H](O)[C@H]6O[C@@H]6O[C@@H](C)[C@H](O)[C@@H](O)[C@H]6O)C(C)(C)[C@@H]5CC[C@]43C)[C@H]12 |  | 14.5% | -7.27% | 
COc1cccc(OC)c1NC(=O)[C@]12CC[C@@H](C)[C@H](C)[C@H]1C1=CC[C@@H]3[C@@]4(C)CC[C@H](O[C@@H]5O[C@H](CO)[C@@H](O[C@@H]6O[C@@H](C)[C@H](O)[C@@H](O)[C@H]6O)[C@H](O)[C@H]5O[C@@H]5O[C@@H](C)[C@H](O)[C@@H](O)[C@H]5O)C(C)(C)[C@@H]4CC[C@@]3(C)[C@]1(C)CC2 | 9.84 µM | 96.8% | 46.8% | EC50 (SARS-CoV-2 [5]): 7.23 µM; inhibition (SARS-CoV-2 [6]): Active; EC50 (SARS-CoV-2 [7]): > 100 µM; inhibition (SARS-CoV-2 [8]): Active; selectivity ratio [1]: > 10.2; EC50 (SARS-CoV-2 [9]): 2.66 µM; EC50 (SARS-CoV-2 [10]): 1.78 µM; inhibition (SARS-CoV-2 [11]): Active; EC50 (SARS-CoV-2 [12]): 11.6 µM; EC50 (SARS-CoV-2 [13]): 7.68 µM
C[C@H]1[C@H](C)CC[C@]2(C(=O)Nc3ccc4c(cnn4C)c3)CC[C@]3(C)C(=CC[C@@H]4[C@@]5(C)CC[C@H](O[C@@H]6O[C@H](CO)[C@@H](O[C@@H]7O[C@@H](C)[C@H](O)[C@@H](O)[C@H]7O)[C@H](O)[C@H]6O[C@@H]6O[C@@H](C)[C@H](O)[C@@H](O)[C@H]6O)C(C)(C)[C@@H]5CC[C@]43C)[C@H]12 |  | 51.9% | 41.1% | 
C[C@H]1[C@H](C)CC[C@]2(C(=O)NCc3ccccc3)CC[C@]3(C)C(=CC[C@@H]4[C@@]5(C)CC[C@H](O[C@@H]6O[C@H](CO)[C@@H](O[C@@H]7O[C@@H](C)[C@H](O)[C@@H](O)[C@H]7O)[C@H](O)[C@H]6O[C@@H]6O[C@@H](C)[C@H](O)[C@@H](O)[C@H]6O)C(C)(C)[C@@H]5CC[C@]43C)[C@H]12 | 12 µM | 92.5% | 59.2% | EC50 (SARS-CoV-2 [7]): > 100 µM; selectivity ratio [1]: > 10
C[C@H]1[C@H](C)CC[C@]2(C(=O)Nc3ccc4ncccc4c3)CC[C@]3(C)C(=CC[C@@H]4[C@@]5(C)CC[C@H](O[C@@H]6O[C@H](CO)[C@@H](O[C@@H]7O[C@@H](C)[C@H](O)[C@@H](O)[C@H]7O)[C@H](O)[C@H]6O[C@@H]6O[C@@H](C)[C@H](O)[C@@H](O)[C@H]6O)C(C)(C)[C@@H]5CC[C@]43C)[C@H]12 |  | 33.1% | 27.4% | 
C[C@H]1[C@H](C)CC[C@]2(C(=O)NC(c3ccccc3)c3ccccc3)CC[C@]3(C)C(=CC[C@@H]4[C@@]5(C)CC[C@H](O[C@@H]6O[C@H](CO)[C@@H](O[C@@H]7O[C@@H](C)[C@H](O)[C@@H](O)[C@H]7O)[C@H](O)[C@H]6O[C@@H]6O[C@@H](C)[C@H](O)[C@@H](O)[C@H]6O)C(C)(C)[C@@H]5CC[C@]43C)[C@H]12 |  | 1.58% | 0.47% | 
C[C@H]1[C@H](C)CC[C@]2(C(=O)N3CCc4ccccc4C3)CC[C@]3(C)C(=CC[C@@H]4[C@@]5(C)CC[C@H](O[C@@H]6O[C@H](CO)[C@@H](O[C@@H]7O[C@@H](C)[C@H](O)[C@@H](O)[C@H]7O)[C@H](O)[C@H]6O[C@@H]6O[C@@H](C)[C@H](O)[C@@H](O)[C@H]6O)C(C)(C)[C@@H]5CC[C@]43C)[C@H]12 |  | 58.7% | 32.5% | 
O=C(/C=C/c1ccc(O)c2oc(-c3ccc(O)c(O)c3)cc12)O[C@H](Cc1ccc(O)c(O)c1)C(=O)O |  | 98.3% | 80.2% | 
C[C@H]1[C@H](C)CC[C@]2(C(=O)Nc3ccc4c(c3)OCCO4)CC[C@]3(C)C(=CC[C@@H]4[C@@]5(C)CC[C@H](O[C@@H]6O[C@H](CO)[C@@H](O[C@@H]7O[C@@H](C)[C@H](O)[C@@H](O)[C@H]7O)[C@H](O)[C@H]6O[C@@H]6O[C@@H](C)[C@H](O)[C@@H](O)[C@H]6O)C(C)(C)[C@@H]5CC[C@]43C)[C@H]12 |  | 30.4% | -2.49% | 
COc1ccc(CNC(=O)[C@]23CC[C@@H](C)[C@H](C)[C@H]2C2=CC[C@@H]4[C@@]5(C)CC[C@H](O[C@@H]6O[C@H](CO)[C@@H](O[C@@H]7O[C@@H](C)[C@H](O)[C@@H](O)[C@H]7O)[C@H](O)[C@H]6O[C@@H]6O[C@@H](C)[C@H](O)[C@@H](O)[C@H]6O)C(C)(C)[C@@H]5CC[C@@]4(C)[C@]2(C)CC3)cc1 | 11.8 µM | 85.7% | 36.3% | EC50 (SARS-CoV-2 [7]): > 100 µM; selectivity ratio [1]: > 10
C[C@H]1[C@H](C)CC[C@]2(C(=O)NCCc3ccccc3)CC[C@]3(C)C(=CC[C@@H]4[C@@]5(C)CC[C@H](O[C@@H]6O[C@H](CO)[C@@H](O[C@@H]7O[C@@H](C)[C@H](O)[C@@H](O)[C@H]7O)[C@H](O)[C@H]6O[C@@H]6O[C@@H](C)[C@H](O)[C@@H](O)[C@H]6O)C(C)(C)[C@@H]5CC[C@]43C)[C@H]12 |  | 49.5% | 28.2% | 
C[C@H]1[C@H](C)CC[C@]2(C(=O)Nc3ccc4sccc4c3)CC[C@]3(C)C(=CC[C@@H]4[C@@]5(C)CC[C@H](O[C@@H]6O[C@H](CO)[C@@H](O[C@@H]7O[C@@H](C)[C@H](O)[C@@H](O)[C@H]7O)[C@H](O)[C@H]6O[C@@H]6O[C@@H](C)[C@H](O)[C@@H](O)[C@H]6O)C(C)(C)[C@@H]5CC[C@]43C)[C@H]12 |  | -21.7% | -31.8% | 
C[C@H]1[C@H](C)CC[C@]2(C(=O)Nc3ccccc3Cl)CC[C@]3(C)C(=CC[C@@H]4[C@@]5(C)CC[C@H](O[C@@H]6O[C@H](CO)[C@@H](O[C@@H]7O[C@@H](C)[C@H](O)[C@@H](O)[C@H]7O)[C@H](O)[C@H]6O[C@@H]6O[C@@H](C)[C@H](O)[C@@H](O)[C@H]6O)C(C)(C)[C@@H]5CC[C@]43C)[C@H]12 | 12.7 µM |  |  | 
C[C@H]1[C@H](C)CC[C@]2(C(=O)Nc3ccc(-c4ccccc4)cc3)CC[C@]3(C)C(=CC[C@@H]4[C@@]5(C)CC[C@H](O[C@@H]6O[C@H](CO)[C@@H](O[C@@H]7O[C@@H](C)[C@H](O)[C@@H](O)[C@H]7O)[C@H](O)[C@H]6O[C@@H]6O[C@@H](C)[C@H](O)[C@@H](O)[C@H]6O)C(C)(C)[C@@H]5CC[C@]43C)[C@H]12 |  | 27.4% | 16.9% | 
